39 molecules from ChEMBL document CHEMBL3425441 (J Med Chem, 2015) can be followed below.

Data set [1] is described as follows: Cytotoxicity against human U937 cells assessed as cell death after 72 hrs by sulforhodamine B assay. The settings on record: U-937, 72 h.
Data set [2] in a line: Metabolic stability in rat liver microsomes at 10 uM after 3 hrs by LC/MS analysis. The settings on record: read-out: Stability. It is filed as ADME. (In general: Microsomes from liver hold many membrane-bound enzymes, among them those of drug oxidation.)
A further data set relates to Mus musculus. The experiment in a line: Toxicity in C57BL/6 mouse at 200 mg/kg, ip measured over 24 hrs. It is filed as organism-based. Also on record: dose 200 mg/kg, route intraperitoneal. The settings on record: in vivo. In a few lines: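 Tolerability: C57BL/6 mice aged 8-10 weeks, n = 3 per cohort, given a single 200 mg/kg i.p. dose formulated at 5 mg/mL in 200 mg/mL HPβCD, pH 5.5. Signs classed as excitatory or depressive and graded mild to severe.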

The nature of data set [3]: Metal chelating activity of the compound assessed as zinc complex formation after 5 mins by EGTA fluorescence titration Assay. It is filed as physicochemical.
The target in data set [4] is Caspase-3/Caspase-7 (Homo sapiens) (UniProt P42574+P55210). The experiment in a line: Activation of Caspase 3/7 in human U937 cells assessed as cleavage of Ac-DEVD-AFC at 30 uM after 16 hrs by fluorescence assay relative to control. It is filed as cell-based. The settings on record: U-937.
The test system of a further data set is Serum. Kind of data set: Drug uptake in C57/BL6 mouse serum at 25 mg/kg, iv measured after 8 hrs by LC/MS/MS analysis. Also on record: dose 25 mg/kg, route intravenous. The settings on record: in vivo. It is filed as ADME, organism-based. In short, it runs like this:
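Mouse PK: C57/BL6 mice, n = 2 per cohort per time point, 25 mg/kg given by tail vein injection or oral gavage; formulated at 5 mg/mL in 200 mg/mL HPβCD, pH 5.5. Mice sacrificed at set times, blood collected, EDTA plasma frozen at -80°C. Levels measured by LC/MS/MS (Polar-RP column, formic acid/methanol gradient, negative ESI) against an internal standard.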

Sequence of Caspase-3/Caspase-7 (Homo sapiens) (P42574 whole entry, looked up): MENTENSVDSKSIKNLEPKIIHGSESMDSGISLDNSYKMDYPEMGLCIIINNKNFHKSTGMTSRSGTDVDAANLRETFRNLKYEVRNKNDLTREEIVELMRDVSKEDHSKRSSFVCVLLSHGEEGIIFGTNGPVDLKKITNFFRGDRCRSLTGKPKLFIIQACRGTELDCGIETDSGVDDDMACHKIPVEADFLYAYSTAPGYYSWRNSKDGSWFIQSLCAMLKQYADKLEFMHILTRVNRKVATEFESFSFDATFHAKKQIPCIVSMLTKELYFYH
Sequence of Caspase-3/Caspase-7 (Homo sapiens) (P55210 whole entry, looked up): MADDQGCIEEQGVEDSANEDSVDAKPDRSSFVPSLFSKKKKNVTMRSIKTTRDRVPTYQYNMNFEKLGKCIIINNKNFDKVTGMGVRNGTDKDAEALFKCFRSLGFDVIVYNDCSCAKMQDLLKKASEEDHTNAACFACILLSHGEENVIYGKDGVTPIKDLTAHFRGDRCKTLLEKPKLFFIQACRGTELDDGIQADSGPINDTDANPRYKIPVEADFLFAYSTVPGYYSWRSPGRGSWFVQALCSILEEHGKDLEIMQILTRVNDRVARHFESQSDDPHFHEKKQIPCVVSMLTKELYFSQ

The term IC50 denotes the midpoint of a concentration-inhibition curve. `O=C(CN1CCN(C(=O)c2ccc(F)cc2)CC1)N/N=C/c1cc(F)ccc1O`: the IC50 in data set [1] was 15.3 µM. Further, in data set [2], the remaining at 3 h, 10 µM worked out at 86%.

On to `CCCc1cccc(/C=N/NC(=O)CN2CCN(C(=O)c3ccc(C(F)(F)F)cc3)CC2)c1O`, for which the remaining at 3 h, 10 µM in data set [2] was 64%.

With `CCCc1cc(F)cc(/C=N/NC(=O)CN2CCN(Cc3ccc(S(N)(=O)=O)cc3)CC2)c1O`, the remaining at 3 h, 10 µM in data set [2] was 62%.

For `CCCc1cc(F)cc(/C=N/NC(=O)CN2CCN(Cc3ccc(C(F)(F)F)cc3)CC2)c1O`, the remaining at 3 h, 10 µM in data set [2] amounted to 40%.

As to `C=CCc1cc(F)cc(/C=N/NC(=O)CN2CCN(Cc3ccc(F)cc3)CC2)c1O`, the IC50 in data set [1] was 10.3 µM. The remaining at 3 h, 10 µM in data set [2] worked out at 57%.

With `O=C(CN1CCN(C(=O)c2ccccc2)CC1)N/N=C/c1cc(F)ccc1O`, in data set [1], the IC50 came to 15.7 µM. For the same molecule, the remaining at 3 h, 10 µM in data set [2] came out at 88%.

For the molecule `C=CCc1cccc(/C=N/NC(=O)CN2CCN(C(=O)c3ccc(C#N)cc3)CC2)c1O`, the IC50 in data set [1] worked out at 13.1 µM. Besides, the remaining at 3 h, 10 µM in data set [2] came out at 90%.

In the case of `CCCc1cccc(/C=N/NC(=O)CN2CCN(Cc3ccc(S(N)(=O)=O)cc3)CC2)c1O`, the remaining at 3 h, 10 µM in data set [2] came to 61%.

In the case of `CCCc1cc(F)cc(/C=N/NC(=O)CN2CCN(C(=O)c3ccccc3)CC2)c1O`, in data set [1], the IC50 is 12.3 µM. Further, the remaining at 3 h, 10 µM in data set [2] came out at 86%.

As to `CCCc1cccc(/C=N/NC(=O)CN2CCN(Cc3ccc(C(F)(F)F)cc3)CC2)c1O`, the remaining at 3 h, 10 µM in data set [2] worked out at 15%.

Regarding `CCCc1cccc(/C=N/NC(=O)CN2CCN(C(=O)c3ccccc3)CC2)c1O`, the IC50 in data set [1] stood at 9.4 µM. Also, the remaining at 3 h, 10 µM in data set [2] turned out to be 71%.

For the molecule `CCCc1cc(F)cc(/C=N/NC(=O)CN2CCN(C(=O)c3ccc(F)cc3)CC2)c1O`, the IC50 in data set [1] was determined as 7.5 µM. In data set [2], the remaining at 3 h, 10 µM is 67%. Besides, in the data set on Mus musculus, the Activity result is given as “Toxic”.

Broadly, the Kd is the free concentration of one partner at which half of the binding sites on the other are occupied at equilibrium, for simple one-to-one binding. Consider `O=C(CN1CCN(Cc2ccccc2)CC1)N/N=C/c1ccccc1`, for which the Kd in data set [3] is over 1000 µM. For the same molecule, the Activity in data set [4] came to 3%.

For `CCCc1cccc(/C=N/NC(=O)CN2CCN(Cc3ccc(F)cc3)CC2)c1O`, the IC50 in data set [1] came out at 10 µM. In addition, the remaining at 3 h, 10 µM in data set [2] is 24%.

Regarding `C=CCc1cccc(/C=N/NC(=O)CN2CCN(C(=O)c3ccc(C(F)(F)F)cc3)CC2)c1O`, in data set [2], the remaining at 3 h, 10 µM amounted to 85%.

As for `C=CCc1cc(F)cc(/C=N/NC(=O)CN2CCN(C(=O)c3ccc(F)cc3)CC2)c1O`, the IC50 in data set [1] came to 8.5 µM. The remaining at 3 h, 10 µM in data set [2] was 92%. Also, the Activity result in the data set on Mus musculus is given as “Toxic”.

With `C=CCc1cccc(/C=N/NC(=O)CN2CCN(Cc3ccc(F)cc3)CC2)c1O`, in data set [1], the IC50 is 11.1 µM. Also, in data set [2], the remaining at 3 h, 10 µM turned out to be 31%.

`C=CCc1cc(F)cc(/C=N/NC(=O)CN2CCN(Cc3ccccc3)CC2)c1O`: the IC50 in data set [1] was 9.5 µM. Besides, the remaining at 3 h, 10 µM in data set [2] was found to be 56%.

With `C=CCc1cc(F)cc(/C=N/NC(=O)CN2CCN(Cc3ccc(S(N)(=O)=O)cc3)CC2)c1O`, the remaining at 3 h, 10 µM in data set [2] came out at 89%.

For `O=C(CN1CCN(Cc2ccccc2)CC1)N/N=C/c1cc(F)ccc1O`, the IC50 in data set [1] was 17 µM. Further, in data set [2], the remaining at 3 h, 10 µM stood at 64%.

On to `C=CCc1cc(F)cc(/C=N/NC(=O)CN2CCN(C(=O)c3ccc(C#N)cc3)CC2)c1O`, for which the remaining at 3 h, 10 µM in data set [2] was determined as 95%. Also, the Drug uptake entry with Serum is “Active”.

`CCCc1cccc(/C=N/NC(=O)CN2CCN(Cc3ccc(C#N)cc3)CC2)c1O`: in data set [1], the IC50 is 9 µM. Moreover, the remaining at 3 h, 10 µM in data set [2] is 30%.

As to `CCCc1cccc(/C=N/NC(=O)CN2CCN(Cc3ccccc3)CC2)c1O`, in data set [1], the IC50 is 9.6 µM. Besides, the remaining at 3 h, 10 µM in data set [2] came to 30%.

For `C=CCc1cccc(/C=N/NC(=O)CN2CCN(Cc3ccc(C#N)cc3)CC2)c1O`, the IC50 in data set [1] came to 13.7 µM. Also, in data set [2], the remaining at 3 h, 10 µM worked out at 48%.

With `CCCc1cc(F)cc(/C=N/NC(=O)CN2CCN(Cc3ccc(F)cc3)CC2)c1O`, the IC50 in data set [1] amounted to 7.5 µM. Besides, the remaining at 3 h, 10 µM in data set [2] was 48%.

As to `C=CCc1cc(F)cc(/C=N/NC(=O)CN2CCN(C(=O)c3ccc(C(F)(F)F)cc3)CC2)c1O`, the remaining at 3 h, 10 µM in data set [2] came to 90%.

Take `CCCc1cc(F)cc(/C=N/NC(=O)CN2CCN(C(=O)c3ccc(C(F)(F)F)cc3)CC2)c1O`: in data set [2], the remaining at 3 h, 10 µM came out at 64%.

Take `O=C(CN1CCN(C(=O)c2ccc(C(F)(F)F)cc2)CC1)N/N=C/c1cc(F)ccc1O`: the IC50 in data set [1] is 8.7 µM. The remaining at 3 h, 10 µM in data set [2] was found to be 87%. The Activity entry in the data set on Mus musculus is listed as “Non-toxic”.

`C=CCc1cccc(/C=N/NC(=O)CN2CCN(Cc3ccc(C(F)(F)F)cc3)CC2)c1O`: the remaining at 3 h, 10 µM in data set [2] came to 16%.

As for `O=C(CN1CCN(Cc2ccc(C(F)(F)F)cc2)CC1)N/N=C/c1cc(F)ccc1O`, in data set [1], the IC50 stood at 4.7 µM. Besides, the remaining at 3 h, 10 µM in data set [2] stood at 30%.

`CCCc1cc(F)cc(/C=N/NC(=O)CN2CCN(C(=O)c3ccc(C#N)cc3)CC2)c1O`: the remaining at 3 h, 10 µM in data set [2] is 66%. Also, the Drug uptake result in the data set with Serum is on record as “Active”.

As to `C=CCc1cc(F)cc(/C=N/NC(=O)CN2CCN(Cc3ccc(C#N)cc3)CC2)c1O`, the IC50 in data set [1] came to 12.7 µM. In data set [2], the remaining at 3 h, 10 µM was 65%.

On to `C=CCc1cc(F)cc(/C=N/NC(=O)CN2CCN(Cc3ccc(C(F)(F)F)cc3)CC2)c1O`, for which the remaining at 3 h, 10 µM in data set [2] was determined as 49%.

Regarding `N#Cc1ccc(C(=O)N2CCN(CC(=O)N/N=C/c3cc(F)ccc3O)CC2)cc1`, the IC50 in data set [1] is 15.3 µM. Besides, in data set [2], the remaining at 3 h, 10 µM was determined as 88%.

For `CCCc1cccc(/C=N/NC(=O)CN2CCN(C(=O)c3ccc(F)cc3)CC2)c1O`, the IC50 in data set [1] is 7.3 µM. Besides, in data set [2], the remaining at 3 h, 10 µM came out at 69%.

On to `CCCc1cc(F)cc(/C=N/NC(=O)CN2CCN(Cc3ccccc3)CC2)c1O`, for which the IC50 in data set [1] was found to be 8.9 µM. In data set [2], the remaining at 3 h, 10 µM was found to be 49%.

For the molecule `CCCc1cccc(/C=N/NC(=O)CN2CCN(C(=O)c3ccc(C#N)cc3)CC2)c1O`, the IC50 in data set [1] was 12.8 µM. The remaining at 3 h, 10 µM in data set [2] is 61%.

Turning to `CCCc1cc(F)cc(/C=N/NC(=O)CN2CCN(Cc3ccc(C#N)cc3)CC2)c1O`, the IC50 in data set [1] turned out to be 11.2 µM. In data set [2], the remaining at 3 h, 10 µM worked out at 49%.

As for `C=CCc1cccc(/C=N/NC(=O)CN2CCN(C(=O)c3ccccc3)CC2)c1O`, the IC50 in data set [1] turned out to be 12.1 µM. For the same molecule, in data set [2], the remaining at 3 h, 10 µM was determined as 89%.
